Experimental data published in ChEMBL document CHEMBL4725388, “Characterization of Aminobenzylphenols as Protein Disulfide Isomerase Inhibitors in Glioblastoma Cell Lines” (J Med Chem, 2020).
The source made the active and inactive calls. No cut-off for these calls is given here.

Key:
[1] = target: T1, Protein disulfide-isomerase (Homo sapiens, UniProt P07237); test: Inhibition of recombinant human wild-type N-terminal His-tagged PDIA1 expressed in Escherichia coli strain BL21(DE3) using bovine insulin as substrate preincubated for 1 hr followed by substrate addition
Procedure, shortened: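 IC50 from dose-response curves; PDI reductase assay for enzyme, MTT in U-87 MG cells for cytotoxicity; mean ± SD of at least three independent experiments.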
Target sequence in this assay (P07237 whole entry): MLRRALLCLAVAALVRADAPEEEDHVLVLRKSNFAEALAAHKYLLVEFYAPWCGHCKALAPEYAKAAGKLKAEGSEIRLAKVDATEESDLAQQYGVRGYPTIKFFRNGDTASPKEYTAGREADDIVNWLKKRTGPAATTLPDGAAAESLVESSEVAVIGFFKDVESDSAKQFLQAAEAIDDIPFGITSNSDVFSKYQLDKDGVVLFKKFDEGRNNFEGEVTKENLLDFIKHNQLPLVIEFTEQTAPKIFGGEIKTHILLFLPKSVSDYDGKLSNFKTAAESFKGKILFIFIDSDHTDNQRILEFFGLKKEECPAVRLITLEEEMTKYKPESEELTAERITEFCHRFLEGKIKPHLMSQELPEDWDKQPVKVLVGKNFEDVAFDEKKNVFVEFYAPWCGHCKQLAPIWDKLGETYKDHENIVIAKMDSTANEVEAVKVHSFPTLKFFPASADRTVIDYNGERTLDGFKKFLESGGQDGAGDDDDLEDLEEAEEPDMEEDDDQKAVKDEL

[2] = target: T2, Protein disulfide-isomerase A2 (Homo sapiens, UniProt Q13087); test: (§1) Inhibition of N-(4-(5,5-Difluoro-1,3,7,9-tetramethyl-5H-4(Gamma4),5(Gamma4)-dipyrrolo[1,2-c:2',1'-f][1,3,2]diazaborinin-10-yl))-N-(2-(4-((6-hydroxybenzo[d]-[1,3]dioxol-5-yl)(piperidin-1-yl)methyl)benzamido)ethyl)-benzamide binding to recombinant PDIA2 (unknown origin) measured after 24 hrs by PAGE analysis
T2 sequence (Q13087 whole entry): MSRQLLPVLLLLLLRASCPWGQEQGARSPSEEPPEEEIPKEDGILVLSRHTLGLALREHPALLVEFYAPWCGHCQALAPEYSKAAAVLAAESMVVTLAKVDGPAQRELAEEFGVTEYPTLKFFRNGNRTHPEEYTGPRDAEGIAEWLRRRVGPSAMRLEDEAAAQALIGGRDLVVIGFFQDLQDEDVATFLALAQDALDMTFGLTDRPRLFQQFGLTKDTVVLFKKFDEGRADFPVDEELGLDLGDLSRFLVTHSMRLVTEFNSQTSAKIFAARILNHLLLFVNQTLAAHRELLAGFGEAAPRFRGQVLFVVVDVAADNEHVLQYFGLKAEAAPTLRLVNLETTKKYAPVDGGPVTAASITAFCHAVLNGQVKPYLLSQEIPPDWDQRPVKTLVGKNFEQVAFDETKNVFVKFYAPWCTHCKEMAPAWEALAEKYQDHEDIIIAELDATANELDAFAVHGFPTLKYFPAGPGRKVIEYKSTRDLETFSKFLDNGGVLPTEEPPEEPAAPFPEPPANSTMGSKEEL

[3] = target: T3, Protein disulfide-isomerase A3 (Homo sapiens, UniProt P30101); test: as §1, with “PDIA3” for “PDIA2”
T3 sequence (P30101 whole entry): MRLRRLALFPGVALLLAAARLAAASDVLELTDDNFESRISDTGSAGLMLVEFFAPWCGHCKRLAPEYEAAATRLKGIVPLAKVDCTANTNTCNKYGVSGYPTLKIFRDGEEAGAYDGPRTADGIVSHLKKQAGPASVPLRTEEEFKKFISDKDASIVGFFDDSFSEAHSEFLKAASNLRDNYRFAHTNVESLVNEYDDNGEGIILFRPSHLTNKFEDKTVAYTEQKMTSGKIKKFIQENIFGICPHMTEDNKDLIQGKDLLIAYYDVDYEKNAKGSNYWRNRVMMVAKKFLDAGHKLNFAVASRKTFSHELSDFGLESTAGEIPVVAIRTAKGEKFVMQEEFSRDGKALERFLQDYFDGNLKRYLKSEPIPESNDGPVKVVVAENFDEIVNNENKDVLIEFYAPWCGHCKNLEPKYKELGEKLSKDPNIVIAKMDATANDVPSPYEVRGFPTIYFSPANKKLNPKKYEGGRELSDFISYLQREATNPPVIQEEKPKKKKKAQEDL

[4] = target: T1, Protein disulfide-isomerase; test: as §1, with “PDIA1 in human U-87 MG cell lysates” for “recombinant PDIA2 (unknown origin)”; assay type: subcellular
Target sequence in this assay (P07237 18-508 limits assumed): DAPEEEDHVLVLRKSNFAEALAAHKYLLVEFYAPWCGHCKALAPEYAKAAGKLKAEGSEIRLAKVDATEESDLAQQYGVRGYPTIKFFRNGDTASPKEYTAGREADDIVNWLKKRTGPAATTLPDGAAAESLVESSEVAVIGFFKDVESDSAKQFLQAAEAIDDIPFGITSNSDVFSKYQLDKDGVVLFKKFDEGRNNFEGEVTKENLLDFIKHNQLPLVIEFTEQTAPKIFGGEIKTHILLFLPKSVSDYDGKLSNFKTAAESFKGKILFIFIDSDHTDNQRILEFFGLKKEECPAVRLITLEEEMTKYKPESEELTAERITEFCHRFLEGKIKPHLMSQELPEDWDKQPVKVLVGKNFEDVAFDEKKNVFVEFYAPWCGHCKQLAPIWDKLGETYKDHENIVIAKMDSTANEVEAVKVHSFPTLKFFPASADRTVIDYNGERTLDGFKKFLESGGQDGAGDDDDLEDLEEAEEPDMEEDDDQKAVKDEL

U-87MG ATCC [5] = test: Upregulation of NQO1 gene expression in human U-87 MG cells at 20 uM incubated for 4 hrs followed by Bru addition during last 30 mins of incubation by Trizol reagent based gene sequencing analysis; assay type: functional, cell-based
U-87MG ATCC [6] = test: Upregulation of MYZAP gene expression in human U-87 MG cells at 20 uM incubated for 4 hrs followed by Bru addition during last 30 mins of incubation by Trizol reagent based gene sequencing analysis; assay type: functional, cell-based
U-87MG ATCC [7] = test: Upregulation of HSPA5 gene expression in human U-87 MG cells at 20 uM incubated for 4 hrs followed by Bru addition during last 30 mins of incubation by Trizol reagent based gene sequencing analysis; assay type: functional, cell-based
U-87MG ATCC [8] = test: Upregulation of CALR gene expression in human U-87 MG cells at 20 uM incubated for 4 hrs followed by Bru addition during last 30 mins of incubation by Trizol reagent based gene sequencing analysis; assay type: functional, cell-based
U-87MG ATCC [9] = test: Upregulation of SLC7A11 gene expression in human U-87 MG cells at 20 uM incubated for 4 hrs followed by Bru addition during last 30 mins of incubation by Trizol reagent based gene sequencing analysis; assay type: functional, cell-based
[10] = Effect on total CALR expression in human U-87 MG cells at 20 uM measured after 12 to 48 hrs by Western blot analysis; assay type: ADME, cell-based; conditions: u-87mg atcc, time 12-48 hrs

IC50 [1] [µM] | inhibition (INH) [2] | inhibition (INH) [3] | inhibition [4] | SMILES | Activity (U-87MG ATCC [5]) | Activity (U-87MG ATCC [6]) | Activity (U-87MG ATCC [7]) | Activity (U-87MG ATCC [8]) | Activity (U-87MG ATCC [9]) | Activity [10]
2.9 | Dose-dependent effect | Dose-dependent effect | Dose-dependent effect | Oc1cc2c(cc1C(c1ccccc1)N1CCCCC1)OCO2 (stereo unspecified) |  |  |  |  |  | 
< 0.2 |  |  |  | Oc1c(C(c2ccncc2)N2CCCCC2)ccc2ccoc12 (stereo unspecified) | Active | Active | Active | Active | Active | Non-Toxic
